Active and inactive are the calls of the source. The calls are words filed in the database; no cut-off is given here.

Here are results for 13 compounds from ChEMBL document CHEMBL1139842, “Effects of azaspiracid-1, a potent cytotoxic agent, on primary neuronal cultures. A structure-activity relationship study” (J Med Chem, 2007).

Series [1] is described as follows: Effect on intracellular pH in presence of calcium in cerebellar granule cells at 1 uM. The class given is functional, cell-based. The conditions noted are these: Mus musculus. An outline of the steps:
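530-nm emission ratio at 490/440 excitation from 25-30 cells per coverslip, converted to pH by nigericin in situ calibration (pH 6-9). Tested in calcium-free medium then after calcium restoration, or in calcium-containing medium; drug buffer pH 7.4.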

Series [2] is described as follows: Decrease in intracellular pH in cerebellar granule cells in calcium free medium at 1 uM. In kind it is functional. Put shortly:
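Single-cell imaging at 37 °C in an open-bath chamber, drug buffers at pH 7.4. Compound added in calcium-free buffer, then calcium restored, or added in calcium-containing buffer. Read-out is the 490/440 excitation ratio at 530 nm emission from 25-30 cells per coverslip, converted to pH by nigericin in situ calibration (pH 6-9). Three to five independent experiments, each in duplicate.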

Series [3] is described as follows: Increase in cytosolic calcium concentration in cerebellar granule cells in presence of calcium at 1 uM. The conditions noted are these: Mus musculus. The class given is functional. An outline of the steps:
(§1)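 Cultured mouse cerebellar granule cells co-loaded with Fura-2 AM (1 µM) and BCECF-AM (0.5 µM), 10 min at 37 °C, imaged by epifluorescence microscopy in a 37 °C open-bath chamber. Compound applied in calcium-free buffer (pH 7.4) before calcium was restored, or added directly in calcium-containing medium. [Ca2+]c calibrated by the Grynkiewicz method. Means ± SEM of 3-4 experiments in duplicate.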

The nature of series [4]: Increase in cytosolic calcium concentration in cerebellar granule cell in calcium free medium at 1 uM. The class given is functional, cell-based. The conditions noted are these: Mus musculus. An outline of the steps: as §1
The subject of series [5] is cerebellar granule cells (mouse). Description: Cytotoxicity against cerebellar granule neurons at 250 nM by MTT assay after 24 hrs. Background: Formazan colour is commonly taken as a measure of viable cells.
The test system is the same in series [6]. The series can be described thus: Increase in cytosolic calcium concentration in cerebellar granule cells in presence of calcium at 1 uM.
The test system of another series is COLO. The series can be described thus: Cytotoxicity against cerebellar granule neurons at 250 nM by MTT assay after 4 hrs. In kind it is functional, Mus musculus. An outline of the steps: (§2)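 Primary cerebellar granule cells from 7-day-old Swiss mice, cultured 8-11 days in KCl (25 mM) DMEM with 10% fetal calf serum and cytosine arabinoside. Exposed in culture medium to compound (0.5-250 nM range; fragments 250 nM) for 4, 8 or 24 h at 37 °C. Then MTT 500 µg/mL in Locke's buffer for 30 min, SDS lysis, formazan read at 590. IC50 given with 95% confidence intervals.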

Series [7] can be described thus: Cytotoxicity against cerebellar granule neurons by MTT assay. Conditions: mouse, cerebellar granule neurone. Put shortly: (§3)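 Primary cerebellar granule cells from 7-day-old Swiss mouse cerebella, cultured 8-11 days in DMEM with 25 mM KCl and 10% fetal calf serum; cytosine arabinoside (20 µM) against glia. Compound added in culture medium for 4, 8 or 24 h (0.5-250 nM range; fragments 24 h at 250 nM). MTT (500 µg/mL, 30 min, Locke's buffer), SDS lysis, formazan absorbance at 590. Means ± SEM.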

Series [8] can be described thus: Cytotoxicity assessed as effect on viability of cerebellar granule neurons at 100 nM by MTT assay after 4 hrs. The conditions noted are these: mouse, read-out: Activity. More on the design: species or system Cerebellar granule neurone. Put shortly: as §3
Series [9] can be described thus: Cytotoxicity against cerebellar granule neurons by MTT assay after 8 hrs. More on the design: species or system Mus musculus, Cerebellar granule neurone. Put shortly:
as §2

A short description of series [10]: Cytotoxicity against cerebellar granule neurons by MTT assay after 24 hrs. More on the design: species or system Mus musculus, Cerebellar granule neurone. Put shortly: as §2
The mark [11] stands for this setting: Mus musculus, Cerebellar granule neurone.
Where [12] appears, read: mouse, cerebellar granule neurone.

Take `COC(=O)[C@@H](NC(=O)C[C@@]12C[C@@H](C)C[C@H](O1)[C@H]1O[C@]3(C[C@H]1O2)NC[C@H](C)C[C@@H]3C)c1ccccc1` (single isomer, unassigned): the outcome in series [1], in series [2] (Mus musculus), in series [3] and in [4] was inactive. In series [5], this compound had an Activity of 90.49%.
As to `COC(=O)[C@H](NC(=O)C[C@@]12C[C@@H](C)C[C@H](O1)[C@H]1O[C@]3(C[C@H]1O2)NC[C@H](C)C[C@@H]3C)c1ccccc1`, the outcome in series [1], in series [2] (Mus musculus), in [3] and in series [4] was inactive. In addition, the Activity in [5] turned out to be 99.25%.
Regarding `COC(=O)[C@H](NC(=O)C[C@]12C[C@H](C)C[C@@H](O1)[C@@H]1O[C@@]3(C[C@@H]1O2)NC[C@@H](C)C[C@H]3C)c1ccccc1`, the result in [1], in series [2] (Mus musculus), in [3] and in [4] was inactive. Further, the Activity in series [5] came out at 99.4%.
With `C[C@H]1CN[C@]2(C[C@H]3O[C@]4(CC(=O)O)C[C@@H](C)C[C@H](O4)[C@H]3O2)[C@@H](C)C1` (single isomer, unassigned), the result in [1], in series [2] (Mus musculus), in series [3] and in series [4] was inactive. Also, in [5], the Activity was determined as 110.15%.
With `C[C@@H]1CN[C@@]2(C[C@@H]3O[C@@]4(CC(=O)O)C[C@H](C)C[C@@H](O4)[C@@H]3O2)[C@H](C)C1`, the outcome in series [1], in [2] (Mus musculus), in [3] and in series [4] was inactive. Besides, the Activity in series [5] is 84.95%.
`C=C(CO)[C@H]1O[C@@](O)([C@H](O)[C@@H]2C[C@H]3O[C@@]4(CC[C@]5(CC=C[C@@H](/C=C/CCC(=O)O)O5)O4)[C@H](C)C[C@H]3O2)[C@H](C)C[C@@H]1C`: the Activity in series [5] is 99.09%; in [6], 200 nM.
As for `C[C@@H]1C[C@H]2O[C@H](CO)C[C@H]2O[C@@]12CC[C@]1(CC=C[C@@H](/C=C/CCC(=O)O)O1)O2`, the result in series [4] was inactive. Further, the Activity in series [5] is recorded as 100.32%; in [6], 100 nM.
For the compound `COC(=O)[C@@H](NC(=O)C[C@]12C[C@H](C)C[C@@H](O1)[C@@H]1O[C@@]3(C[C@@H]1O2)NC[C@@H](C)C[C@H]3C)c1ccccc1` (single isomer, unassigned), the result in series [1], in series [3] and in [4] was inactive. Moreover, in series [5], the Activity is 90.02%.
As for `C=C(CO)[C@H]1O[C@@](O)([C@@H](O)[C@H]2C[C@@H]3O[C@]4(CC[C@@]5(CC=C[C@H](/C=C/CCC(=O)O)O5)O4)[C@@H](C)C[C@@H]3O2)[C@H](C)C[C@@H]1C`, the result in [4] was inactive. The Activity in series [5] worked out at 100.57%; in [6], 250 nM.
A word on the IC50: it is the concentration needed to halve the response being measured. A high value points to weaker potency in that assay. In the case of `C=C(C[C@]12C[C@@H](C)C[C@H](O1)[C@H]1O[C@]3(C[C@H]1O2)NC[C@H](C)C[C@@H]3C)[C@H]1O[C@@](O)([C@H](O)[C@@H]2C[C@H]3O[C@@]4(CC[C@]5(CC=C[C@@H](/C=C/CCC(=O)O)O5)O4)[C@H](C)C[C@H]3O2)[C@H](C)C[C@@H]1C`, the result in series [1] and in [4] was inactive. Moreover, the Activity is 40% with COLO; -0.15 in [2]; “Dose-dependent effect and tde” in [7]; 90% in series [9] (setting [12]); 85% in [10] (setting [12]). For the same compound, the outcome in [3] was Active. In addition, the viability at 4 h, 0.1 µM in series [8] turned out to be 40%. In addition, the IC50 in series [9] (setting [11]) amounted to 32 nM; in [10] (setting [11]) it was 0.87 nM.
`C[C@H]1C[C@H]2O[C@H](CO)C[C@H]2O[C@]12CC[C@@]1(CC=C[C@H](/C=C/CCC(=O)O)O1)O2`: the results for the Activity in [5] and in series [6] were 98.29% and 150 nM, respectively.
Taken in the same sequence, the figures for `C[C@H]1C[C@@H]2O[C@@H](CO)C[C@@H]2O[C@]12CC[C@@]1(CC=C[C@H](/C=C/CCC(=O)O)O1)O2` were 83.66% and 150 nM.
For the compound `C[C@@H]1C[C@H]2O[C@H](CO)C[C@H]2O[C@]12CC[C@@]1(CC=C[C@H](/C=C/CCC(=O)O)O1)O2`, the outcome in series [4] was inactive. Also, the values for the Activity in series [5] and in series [6] were 102.59% and 130 nM, respectively.
